Source: PMC3026963 (The Biochemical journal, 2010)
Entries after “also recorded” stand apart in the source; their conditions may differ.

Biological target: CK2α catalytic subunit (Homo sapiens, UniProt P68400)
Test: In vitro phosphorylation assay of CK2α with peptide substrate RRRADDSDDDDD
Assay type: biochemical
Settings: substrate RRRADDSDDDDD
Outline: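 Activity is expressed as % of no-peptide control, as the mean of at least three independent experiments. Full-length murine NBD1ΔF508 (389–673) tests were run at 350 μM ATP.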

Chain of CK2α catalytic subunit (P68400 whole entry): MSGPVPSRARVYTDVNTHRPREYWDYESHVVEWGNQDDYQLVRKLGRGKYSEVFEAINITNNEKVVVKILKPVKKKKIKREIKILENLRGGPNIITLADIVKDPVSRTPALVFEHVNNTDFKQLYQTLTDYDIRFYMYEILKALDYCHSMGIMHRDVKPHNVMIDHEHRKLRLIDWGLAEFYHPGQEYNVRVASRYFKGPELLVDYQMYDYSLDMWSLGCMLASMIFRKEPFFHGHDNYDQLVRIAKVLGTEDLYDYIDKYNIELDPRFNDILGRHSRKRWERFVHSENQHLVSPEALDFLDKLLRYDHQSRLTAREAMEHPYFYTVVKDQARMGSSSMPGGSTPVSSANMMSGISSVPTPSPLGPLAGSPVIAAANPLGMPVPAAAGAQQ

Substance	inhibitory efficacy on CK2α (in words) (compared with the parent peptide)	onset of stimulation of CK2α catalytic activity (β-peptide alone) [µM]
CFTRΔI507 peptide: CFTR(500–518) peptide with Ile^507 deleted (GTIKENIFGVSYDEYRYR)	loss in inhibitory efficacy; also recorded: unable to exert the same efficacy of the CFTRΔF508 peptide	
β-peptide: peptide reproducing the C-terminal segment of the CK2 β-subunit encompassing residues 182–203 (QFVPRLYGFKIHPMAYQLQLQA; UniProt P67870 182-203, looked up, fragment) [reference compound]		50
